From PubChem
Only a selection was taken, and hits are over-represented in it overall.
HCT116 bCat-KO: beta-catenin-lacking colon tumor cell growth suppression; HCT116 beta-catenin knockout viability, CellTiter-Glo, 60 h; stronger effect = lower value; viability, % at 10 µM; 140,000 tested, 1.5% active;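 active means viability at or under a set limit, the compound median less 4 SD, cut at about 6% in these data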
Lung fibro prol: blocks proliferation of human lung fibroblasts. LL 47 human lung fibroblast viability, ATP luminescence; stronger effect = lower value. viability, % at 10 µM. 85,000 tested, 1.1% active;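 active means viability at or below 50% in the single dose screen; inactive means viability above 50%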;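 further: compound exposure lasted 72 h before the ATP readout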
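Times – overnight cell rest, 72 h compound treatment at 37 °C · Test system – human lung fibroblast line LL 47, low passage · Amount – 1,150 cells in each well · Controls – cell-only wells, no compound · Doses – 0.1% DMSO in all compound wells · Measured by – CellTiter-Glo luminescence · Buffer or medium – IMEM plus 15% FBS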
H69AR growth 86K: blocks growth of human H69AR lung tumor cells. viability, % at 10 µM. 85,000 tested, 6% active. H69AR lung tumor viability, ATP luminescence, 72 h; stronger effect = lower value;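 active means viability at or below 40%; inactive means viability above 40%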;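 further: multidrug resistant small cell line overexpressing MRP-1 efflux transporter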
HUVEC inhibit: blocks proliferation of human endothelial cells | viability, % at 10 µM (by protocol) | 86,000 tested, 1.1% active | AID 648 | HUVEC proliferation, CellTiter-Glo luminescence, 72 h; stronger effect = lower value;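 active means viability at or below 30%; inactive means viability above 30%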
HCT116 PTEN-null: PTEN-deleted cell growth suppression | HCT116 PTEN-null viability, CellTiter-Glo, 60 h; stronger effect = lower value | viability, % at 10 µM | 140,000 tested, 1.2% active | AID 827;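 active means viability at or below a set limit, 4 SD under the median of all tested compounds, cut at about 3.7% in these data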;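 further: PTEN knockout HCT116 line with beta catenin targeted HCT116 as companion control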
Numbers stand for hits.

How did Cc1ccc(/C=N/NC(=O)C(C)Oc2ccccc2[N+](=O)[O-])s1 (stereo not drawn) do in these assays?
HCT116 bCat-KO: inactive; HCT116 PTEN-null: inactive

How did OC(CNCC1CCCO1)Cn1c2ccccc2c2ccccc21 (stereo not drawn) do in these assays?
HCT116 bCat-KO: inactive; Lung fibro prol: inactive; H69AR growth 86K: inactive; HUVEC inhibit: inactive; HCT116 PTEN-null: inactive

Results for Nc1c(S(=O)(=O)c2ccccc2)c2nc3ccccc3nc2n1/N=C/c1cccc(O)c1 ?
HCT116 bCat-KO: inactive; Lung fibro prol: inactive; H69AR growth 86K: 1.4; HUVEC inhibit: 6.9; HCT116 PTEN-null: 3.6

How did CCOC(=O)c1[nH]c2c(c1C)C(=O)CC(c1ccco1)C2 (stereo not drawn) do in these assays?
HCT116 bCat-KO: inactive; Lung fibro prol: inactive; H69AR growth 86K: inactive; HUVEC inhibit: inactive; HCT116 PTEN-null: inactive

How did C=CCOc1cccc(C2c3c(oc4ccccc4c3=O)C(=O)N2c2ccccn2)c1 (stereo not drawn) do in these assays?
HCT116 bCat-KO: inactive; Lung fibro prol: inactive; H69AR growth 86K: 26; HUVEC inhibit: inactive; HCT116 PTEN-null: inactive

Results for CC1CCc2cccc3c2N1c1cc(C#N)c(C#N)cc1O3 (stereo not drawn) ?
HCT116 bCat-KO: inactive; Lung fibro prol: inactive; H69AR growth 86K: inactive; HUVEC inhibit: inactive; HCT116 PTEN-null: inactive

Results for CC(C)CCN1CN(S(=O)(=O)c2cccs2)c2nc3ccccc3nc21 ?
HCT116 bCat-KO: inactive; Lung fibro prol: inactive; H69AR growth 86K: 37.0; HUVEC inhibit: inactive; HCT116 PTEN-null: inactive

How did CC(=S)c1c(C)cc2cc(C)ccn12 do in these assays?
HCT116 bCat-KO: inactive; HCT116 PTEN-null: inactive

What do the screens show for `O=C1C=C(Nc2ccc(Cl)cc2)C(=O)N1c1ccc(Cl)cc1`?
HCT116 bCat-KO: inactive; HCT116 PTEN-null: inactive

What do the screens show for `Fc1cccc2sc(Nc3nc4cc5c(cc4s3)OCCO5)nc12`?
HCT116 bCat-KO: inactive; HCT116 PTEN-null: inactive

How did CCOC(=O)CS(=O)(=O)c1nc(-c2ccc(F)cc2)cc(C(F)(F)F)n1 do in these assays?
HCT116 bCat-KO: inactive; Lung fibro prol: 2.9; H69AR growth 86K: 4.4; HUVEC inhibit: 23.5; HCT116 PTEN-null: inactive

What do the screens show for `CCOC(=O)C1=C(Cc2ccc(OC)cc2)C(=O)c2ccccc2C1=O`?
HCT116 bCat-KO: inactive; Lung fibro prol: inactive; H69AR growth 86K: 1.8; HUVEC inhibit: inactive; HCT116 PTEN-null: inactive

What do the screens show for `Cc1[nH]c2ccccc2c1C(O)CN1CCN(c2cccc(C(F)(F)F)c2)CC1` (stereo not drawn)?
HCT116 bCat-KO: inactive; Lung fibro prol: 42.7; H69AR growth 86K: 1.3; HUVEC inhibit: 2.4; HCT116 PTEN-null: inactive

Results for COc1ccccc1N1CSC2=C(C#N)C(c3ccc(SC)cc3)CC(=O)N2C1 (stereo not drawn) ?
HCT116 bCat-KO: inactive; Lung fibro prol: inactive; H69AR growth 86K: inactive; HUVEC inhibit: inactive; HCT116 PTEN-null: inactive

How did O=C(N/N=C/c1cccc(C(F)(F)F)c1)C1CCN(c2ncc(C(F)(F)F)cc2Cl)CC1 do in these assays?
HCT116 bCat-KO: 4.0; HCT116 PTEN-null: 2.1

Results for CC(C)CNc1nnnc2c1sc1nc(N3CCOCC3)c3c(c12)CC(C)(C)SC3 ?
HCT116 bCat-KO: inactive; HCT116 PTEN-null: inactive

Results for O=C(O)C1CCCCC1C(=O)Nc1cccc2ccccc12 (stereo not drawn) ?
HCT116 bCat-KO: inactive; Lung fibro prol: inactive; H69AR growth 86K: inactive; HUVEC inhibit: inactive; HCT116 PTEN-null: inactive

Results for Cc1[nH][nH]c(=O)c1C(c1cc([N+](=O)[O-])ccc1O)c1c(C)[nH][nH]c1=O ?
HCT116 bCat-KO: inactive; HCT116 PTEN-null: inactive

How did CCc1nc(Nc2ccc(OC)c(OC)c2)c2nnn(Cc3ccccc3Cl)c2n1 do in these assays?
HCT116 bCat-KO: inactive; Lung fibro prol: inactive; H69AR growth 86K: inactive; HUVEC inhibit: 27; HCT116 PTEN-null: inactive

What do the screens show for `COc1ccccc1S(=O)(=O)Cc1ccc(C(=O)N2CCN(c3cccc(Cl)c3)CC2)o1`?
HCT116 bCat-KO: inactive; Lung fibro prol: inactive; H69AR growth 86K: 9.4; HUVEC inhibit: inactive; HCT116 PTEN-null: inactive

How did Cc1ccc(S(=O)(=O)Cc2ccc(C(=O)N3CCN(c4cc(C)ccc4C)CC3)o2)cc1 do in these assays?
HCT116 bCat-KO: inactive; Lung fibro prol: inactive; H69AR growth 86K: 17.2; HUVEC inhibit: inactive; HCT116 PTEN-null: inactive

Results for COc1ccc(NC(=O)CSc2ncnc3c2sc2ccccc23)c(OC)c1 ?
HCT116 bCat-KO: 2.2; HCT116 PTEN-null: 2.2

What do the screens show for `CCOC(=O)c1c(C)c(C(=O)Nc2ccc3c(c2)OCO3)c(C)n1C`?
HCT116 bCat-KO: inactive; Lung fibro prol: inactive; H69AR growth 86K: inactive; HUVEC inhibit: inactive; HCT116 PTEN-null: inactive

Results for COc1cc2nc(NCC3CCCO3)n3nc(-c4cccnc4)nc3c2cc1OC (stereo not drawn) ?
HCT116 bCat-KO: inactive; Lung fibro prol: inactive; H69AR growth 86K: 21; HUVEC inhibit: inactive; HCT116 PTEN-null: inactive

How did COc1ccccc1NS(=O)(=O)c1cc([N+](=O)[O-])ccc1N/N=C/c1sc(N2CCOCC2)nc1-c1ccccc1 do in these assays?
HCT116 bCat-KO: inactive; HCT116 PTEN-null: inactive

How did CCNc1ccc(Br)cc(C(=O)/C=C/c2ccc(Cl)cc2Cl)c1=O do in these assays?
HCT116 bCat-KO: 2.5; Lung fibro prol: inactive; H69AR growth 86K: 0.4; HUVEC inhibit: 21; HCT116 PTEN-null: 2.2

Results for COc1c(C(=O)Nc2ccc(Cc3ccncc3)cc2)ccc2ccccc12 ?
HCT116 bCat-KO: inactive; HCT116 PTEN-null: inactive

Results for CC1(C)OC(=O)N(c2ccccc2)C12C=Cc1cc(Br)ccc1O2 (stereo not drawn) ?
HCT116 bCat-KO: inactive; Lung fibro prol: inactive; H69AR growth 86K: 18; HUVEC inhibit: inactive; HCT116 PTEN-null: inactive

What do the screens show for `Cc1[nH][nH]c(=O)c1C(c1ccc(-c2ccc(Cl)c(Cl)c2)o1)c1c(C)[nH][nH]c1=O`?
HCT116 bCat-KO: inactive; Lung fibro prol: inactive; H69AR growth 86K: 30; HUVEC inhibit: inactive; HCT116 PTEN-null: inactive

What do the screens show for `CC1C/C(=C\c2cccnc2)C(=O)/C(=C/c2cccnc2)C1` (stereo not drawn)?
HCT116 bCat-KO: 2.7; HCT116 PTEN-null: 2.1

How did COc1cccc(C(=O)CSc2nnc(-c3cc(OC)cc(OC)c3)o2)c1 do in these assays?
HCT116 bCat-KO: inactive; Lung fibro prol: inactive; H69AR growth 86K: 8.7; HUVEC inhibit: 24; HCT116 PTEN-null: inactive

Results for CN=C1S/C(=C\c2ccc(N3CCOCC3)cc2C)C(=O)N1C ?
HCT116 bCat-KO: inactive; HCT116 PTEN-null: inactive

How did O=C(CCn1c(=O)[nH]c2ccsc2c1=O)Nc1ccc(F)c(F)c1 do in these assays?
HCT116 bCat-KO: inactive; HCT116 PTEN-null: inactive

What do the screens show for `COc1ccc(Cn2c(SCc3cc(C)ccc3C)nc3cc(OC)c(OC)cc3c2=N)cc1`?
HCT116 bCat-KO: 1.9; HCT116 PTEN-null: 1.4

How did O=C(c1cc([N+](=O)[O-])cc([N+](=O)[O-])c1)N1CCOCC1 do in these assays?
HCT116 bCat-KO: inactive; HCT116 PTEN-null: inactive
